# Source: ChEMBL document CHEMBL1165950, “Design and synthesis of new potent anticancer pyrazoles with high FLT3 kinase inhibitory selectivity” (Bioorg Med Chem, 2010)
# How the values were obtained:
# Assay type in all cases: functional
# [1] = system: A498; test: Cytotoxicity against human A498 cells assessed as cell growth at 10 uM; conditions: read-out: Activity
# Outline: (§1)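 Single-dose NCI-60 screen at 10 µM. Cells were grown in RPMI 1640 with 5% FBS and 2 mM L-glutamine, then treated for 48 h at 37 °C. Protein was measured by SRB staining with absorbance at 515 nm. Percentage growth was recorded, and inhibition percentage was calculated as 100 minus growth percentage.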
# [2] = system: SNB-19; test: Cytotoxicity against human SNB19 cells assessed as cell growth at 10 uM; conditions: read-out: Activity
# Outline: (§2)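 NCI-60 screen: cells grown in RPMI 1640 with 5% FBS and 2 mM L-glutamine, plated at 5000–40,000 cells/well according to doubling time, and preincubated 24 h at 37 °C, 5% CO2. The single 10 µM dose (DMSO stock) was added, then incubated 48 h. Cells were TCA-fixed and stained with 0.4% SRB, read at 515 nm, and growth % calculated against time-zero and control plates.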
# [3] = system: NCI/ADR-RES; test: Cytotoxicity against human NCI/ADR-RES cells assessed as cell growth at 10 uM; conditions: read-out: Activity; outline: as §2
# [4] = system: OVCAR-5; test: Cytotoxicity against human OVCAR5 cells assessed as cell growth at 10 uM; conditions: read-out: Activity; outline: as §2
# [5] = system: 786-0; test: Cytotoxicity against human 786-0 cells assessed as cell growth at 10 uM; conditions: read-out: Activity; outline: as §1
# [6] = system: RXF 393; test: Cytotoxicity against human RXF393 cells assessed as cell growth at 10 uM; conditions: read-out: Activity; outline: as §2
# [7] = system: NCI-H522; test: Cytotoxicity against human NCI-H522 cells assessed as cell growth at 10 uM; conditions: read-out: Activity; outline: as §2
# [8] = system: ACHN; test: Cytotoxicity against human ACHN cells assessed as cell growth at 10 uM; conditions: read-out: Activity; outline: as §1
# [9] = system: MOLT-4; test: Cytotoxicity against human MOLT4 cells assessed as cell growth at 10 uM; conditions: read-out: Activity; outline: as §2
# [10] = system: M14; test: Cytotoxicity against human M14 cells assessed as cell growth at 10 uM; conditions: read-out: Activity; outline: as §2
# [11] = system: MDA-MB-435; test: Cytotoxicity against human MDA-MB-435 cells assessed as cell growth at 10 uM; conditions: read-out: Activity; outline: as §2
# [12] = system: LOX IMVI; test: Cytotoxicity against human LOXIMVI cells assessed as cell growth at 10 uM; conditions: read-out: Activity; outline: as §2
# [13] = system: SK-MEL-28; test: Cytotoxicity against human SK-MEL-28 cells assessed as cell growth at 10 uM; conditions: read-out: Activity; outline: as §2
# [14] = system: UACC-257; test: Cytotoxicity against human UACC257 cells assessed as cell growth at 10 uM; conditions: read-out: Activity; outline: as §2
# [15] = system: UO-31; test: Cytotoxicity against human UO31 cells assessed as cell growth at 10 uM; conditions: read-out: Activity; outline: as §2
# [16] = system: SF-539; test: Cytotoxicity against human SF539 cells assessed as cell growth at 10 uM; conditions: read-out: Activity; outline: as §2
# [17] = system: K562; test: Cytotoxicity against human K562 cells assessed as cell growth at 10 uM; conditions: read-out: Activity; outline: as §1
# [18] = system: PC-3; test: Cytotoxicity against human PC3 cells assessed as cell growth at 10 uM; conditions: read-out: Activity; outline: as §2
# [19] = system: OVCAR-3; test: Cytotoxicity against human OVCAR-3 cells assessed as cell growth at 10 uM; conditions: read-out: Activity; outline: as §2
# [20] = Growth inhibition of human NCI60 cells at 10 uM after 48 hrs by sulforhodamine B assay relative to control; conditions: NCI60, 48 h, read-out: GI
# Outline: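 Single-dose NCI screen at 10 µM across the 60-line panel, 48 h exposure at 37 °C after a 24 h preincubation. Adherent cells were fixed with cold TCA and stained with 0.4% SRB, and absorbance was read at 515 nm. Inhibition % was taken as 100 minus growth %, and the mean across all lines was reported.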
# [21] = system: COLO 205; test: Cytotoxicity against human COLO205 cells assessed as cell growth at 10 uM; conditions: read-out: Activity; outline: as §1
# [22] = system: SF-268; test: Cytotoxicity against human SF268 cells assessed as cell growth at 10 uM; conditions: read-out: Activity; outline: as §2
# [23] = system: NCI-H460; test: Cytotoxicity against human NCI-H460 cells assessed as cell growth at 10 uM; conditions: read-out: Activity; outline: as §2
# [24] = system: T47D; test: Cytotoxicity against human T47D cells assessed as cell growth at 10 uM; conditions: read-out: Activity; outline: as §2
# [25] = system: DU-145; test: Cytotoxicity against human DU145 cells assessed as cell growth at 10 uM; conditions: read-out: Activity; outline: as §1
# [26] = Cytotoxicity against human Hs 578T cells assessed as cell growth at 10 uM; conditions: read-out: Activity; outline: as §1
# [27] = system: IGROV-1; test: Cytotoxicity against human IGROV1 cells assessed as cell growth at 10 uM; conditions: read-out: Activity; outline: as §1
# [28] = system: SN12C; test: Cytotoxicity against human SN12C cells assessed as cell growth at 10 uM; conditions: read-out: Activity; outline: as §2
# [29] = system: OVCAR-8; test: Cytotoxicity against human OVCAR8 cells assessed as cell growth at 10 uM; conditions: read-out: Activity; outline: as §2
# [30] = system: OVCAR-4; test: Cytotoxicity against human OVCAR4 cells assessed as cell growth at 10 uM; conditions: read-out: Activity; outline: as §2
smiles,measurement,setting,value
COc1cc(C)cc(-c2nn(CC#N)cc2-c2ccnc(-c3ccc(Oc4ccccc4)cc3)c2)c1,growth at 10 µM,[1],85.3%
same,growth at 10 µM,[2],88.5%
same,growth at 10 µM,[3],80.3%
same,growth at 10 µM,[4],90.2%
same,growth at 10 µM,[5],95%
same,growth at 10 µM,[6],64.2%
same,growth at 10 µM,[7],72.5%
same,growth at 10 µM,[8],85.4%
same,growth at 10 µM,[9],73.7%
same,growth at 10 µM,[10],102%
same,growth at 10 µM,[11],98.1%
same,growth at 10 µM,[12],98%
same,growth at 10 µM,[13],104%
same,growth at 10 µM,[14],91.6%
same,growth at 10 µM,[15],84.8%
same,growth at 10 µM,[16],95.3%
same,growth at 10 µM,[17],88%
same,growth at 10 µM,[18],91.9%
same,growth at 10 µM,[19],109%
same,inhibition of growth at 10 µM,[20],13.5%
same,growth at 10 µM,[21],98.6%
same,growth at 10 µM,[22],96.9%
same,growth at 10 µM,[23],106%
same,growth at 10 µM,[24],20.1%
same,growth at 10 µM,[25],105%
same,growth at 10 µM,[26],94.3%
same,growth at 10 µM,[27],94.9%
same,growth at 10 µM,[28],84.8%
same,growth at 10 µM,[29],84.4%
same,growth at 10 µM,[30],82.9%
